Test results from ChEMBL document CHEMBL1126770, “2,5-Dimethoxy congeners of (+)-and (-)-3-(3-hydroxyphenyl)-N-n- propylpiperidine” (1993).

Assays:
Rattus norvegicus [1] = assay: DA2 antagonist activity was tested by the duration of onset of action of cardiovascular response at 10 ug/kg; assay type: functional, Heart
Summary of the method: (§1)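 In anaesthetised Sprague-Dawley rats (urethane 900 mg/kg ip), cumulative iv doses at 0.48 log10 intervals were given via the femoral vein after ≥5 min of stable responses. Duration of hypotension and bradycardia (min) was taken from femoral arterial pressure and pulse-triggered heart rate recordings. Three rats per compound; mean ± SD.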

Rattus norvegicus [2] = assay: DA2 antagonist activity was tested by the duration of onset of action of cardiovascular response at 100 ug/kg; assay type: functional, Heart; summary of the method: as §1
Rattus norvegicus [3] = assay: DA2 antagonist activity was tested by the duration of onset of action of cardiovascular response at 30 ug/kg; assay type: functional, Heart; summary of the method: as §1
Rattus norvegicus [4] = assay: DA2 antagonist activity was tested by its ability to decrease the heart rate in anesthetized rat at 10 ug/kg; assay type: functional
Summary of the method: (§2)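 Urethane-anaesthetised (900 mg/kg ip) Sprague-Dawley rats received iv cumulative doses via the femoral vein, at 0.48 log10 steps once responses had been stable ≥5 min. Heart rate came from a cardiotachometer triggered by the femoral arterial pulse, as decrease in beats/min. n = 3 rats per compound; mean ± SD.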

Rattus norvegicus [5] = assay: DA2 antagonist activity was tested by its ability to decrease the heart rate in anesthetized rat at 100 ug/kg; assay type: functional; summary of the method: as §2
Rattus norvegicus [6] = assay: DA2 antagonist activity was tested by its ability to decrease the heart rate in anesthetized rat at 30 ug/kg; assay type: functional; summary of the method: as §2
Rattus norvegicus [7] = assay: DA2 antagonist activity was tested by its ability to decrease the arterial pressure in anesthetized rat at 100 ug/kg; assay type: functional, Artery
Summary of the method: (§3)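 Sprague-Dawley rats under urethane anaesthesia (900 mg/kg ip), with a femoral vein cannula for drug. Compound given iv as cumulative doses spaced 0.48 log10 units apart, each after responses had been stable ≥5 min. Mean arterial pressure was recorded from the femoral artery via a transducer, as decrease in mmHg. Three rats per compound; mean ± SD.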

Rattus norvegicus [8] = assay: DA2 antagonist activity was tested by its ability to decrease the arterial pressure in anesthetized rat at 30 ug/kg; assay type: functional, Artery; summary of the method: as §3
Rattus norvegicus [9] = assay: DA2 antagonist activity was tested by its ability to decrease the arterial pressure in anesthetized rat at 10 ug/kg; assay type: functional, Artery; summary of the method: as §3
Rattus norvegicus [10] = assay: DA2 antagonist activity was tested by the duration of onset of action of cardiovascular response at 1000 ug/kg; assay type: functional, Heart; summary of the method: as §1
Rattus norvegicus [11] = assay: DA2 antagonist activity was tested by the duration of onset of action of cardiovascular response at 3000 ug/kg; assay type: functional, Heart; summary of the method: as §1
Rattus norvegicus [12] = assay: DA2 antagonist activity was tested by the duration of onset of action of cardiovascular response at 300 ug/kg; assay type: functional, Heart; summary of the method: as §1
Rattus norvegicus [13] = assay: DA2 antagonist activity was tested by its to decrease the heart rate in anesthetized rat at 1000 ug/kg; assay type: functional; summary of the method: as §2
Rattus norvegicus [14] = assay: DA2 antagonist activity was tested by its to decrease the heart rate in anesthetized rat at 300 ug/kg; assay type: functional; summary of the method: as §2
Rattus norvegicus [15] = assay: DA2 antagonist activity was tested by its to decrease the heart rate in anesthetized rat at 3000 ug/kg; assay type: functional; summary of the method: as §2
Rattus norvegicus [16] = assay: DA2 antagonist activity was tested by its ability to decrease the arterial pressure in anesthetized rat at 300 ug/kg; assay type: functional, Artery; summary of the method: as §3
Rattus norvegicus [17] = assay: DA2 antagonist activity was tested by its ability to decrease the arterial pressure in anesthetized rat at 3000 ug/kg; assay type: functional, Artery; summary of the method: as §3
Rattus norvegicus [18] = assay: DA2 antagonist activity was tested by the duration of onset of action of cardiovascular response at 1000 ug/kg; Insufficient sample for statistical treatment; assay type: functional, Heart
Rattus norvegicus [19] = assay: DA2 antagonist activity was tested by its ability to decrease the heart rate in anesthetized rat at 1000 ug/kg; assay type: functional; summary of the method: as §2
Rattus norvegicus [20] = assay: DA2 antagonist activity was tested by its ability to decrease the heart rate in anesthetized rat at 300 ug/kg; assay type: functional; summary of the method: as §2
Rattus norvegicus [21] = assay: DA2 antagonist activity was tested by its ability to decrease the heart rate in anesthetized rat at 3000 ug/kg; assay type: functional; summary of the method: as §2
Rattus norvegicus [22] = assay: DA2 antagonist activity was tested by its ability to decrease the arterial pressure in anesthetized rat at […] ug/kg; assay type: functional, Artery; summary of the method: as §3

Question: `CCCN1CCC[C@H](c2cccc(O)c2)C1` was tested. Which Duration of action (Rattus norvegicus [1]) did it give?
Answer: 6 min

Question: And the Duration of action (Rattus norvegicus [2])?
Answer: 14 min

Question: What about the Duration of action (Rattus norvegicus [3]) of the same compound?
Answer: 10 min

Question: And the “Decrease in heart rate” value (Rattus norvegicus [4])?
Answer: 13 beats min-1

Question: What about the “Decrease in heart rate” value (Rattus norvegicus [5]) of the same compound?
Answer: 44 beats min-1

Question: And the “Decrease in heart rate” value (Rattus norvegicus [6])?
Answer: 37 beats min-1

Question: What about the Decrease in pressure (Rattus norvegicus [7]) of the same compound?
Answer: 23 mmHg

Question: What about the Decrease in pressure (Rattus norvegicus [8]) of the same compound?
Answer: 16 mmHg

Question: And the Decrease in pressure (Rattus norvegicus [9])?
Answer: 5 mmHg

Question: Which Duration of action (Rattus norvegicus [10]) does the source give for `CCCN1CCCC(c2cc(OC)ccc2OC)C1` (racemic) here?
Answer: 8 min

Question: And the Duration of action (Rattus norvegicus [11])?
Answer: 13 min

Question: And the Duration of action (Rattus norvegicus [12])?
Answer: 5 min

Question: What about the “Decrease in heart rate” value (Rattus norvegicus [13]) of the same compound?
Answer: 35 beats min-1

Question: What about the “Decrease in heart rate” value (Rattus norvegicus [14]) of the same compound?
Answer: 17 beats min-1

Question: And the “Decrease in heart rate” value (Rattus norvegicus [15])?
Answer: 45 beats min-1

Question: What about the Decrease in pressure (Rattus norvegicus [16]) of the same compound?
Answer: 10 mmHg

Question: And the Decrease in pressure (Rattus norvegicus [17])?
Answer: 23 mmHg

Question: `CCCN1CCCC(c2cc(OC)ccc2OC)C1` (single isomer, unassigned; (+)) was tested. Which Duration of action (Rattus norvegicus [18]) did it give?
Answer: 18 min

Question: What about the “Decrease in heart rate” value (Rattus norvegicus [19]) of the same compound?
Answer: 30 beats min-1

Question: What does the source list for `CCCN1CCCC(c2cc(OC)ccc2OC)C1` (single isomer, unassigned; (-))?
Answer: Duration of action (Rattus norvegicus [10]): 5 min; Duration of action (Rattus norvegicus [11]): 10 min; Duration of action (Rattus norvegicus [12]): 2 min; Decrease in heart rate (Rattus norvegicus [19]): 40 beats min-1; Decrease in heart rate (Rattus norvegicus [20]): 10 beats min-1; Decrease in heart rate (Rattus norvegicus [21]): 45 beats min-1; Decrease in pressure (Rattus norvegicus [16]): 15 mmHg; Decrease in pressure (Rattus norvegicus [22]): 27 mmHg
